In ChEMBL document CHEMBL4715745, “Synthesis and biological evaluation of novel FK228 analogues as potential isoform selective HDAC inhibitors” (Eur J Med Chem, 2016):

Key:
[1] = target: Histone deacetylase 1 (Homo sapiens, UniProt Q13547); assay: Inhibition of human HDAC1 expressed in 293T cells using Ac-KGLGK(Ac)-MCA as substrate incubated for 30 mins in presence of 0.1 mM DTT by fluorescence plate reader assay; set-up: species or system HEK293T
[2] = target: T1, Protein deacetylase HDAC6 (Mus musculus, UniProt Q9Z2V5); assay: Inhibition of mouse HDAC6 expressed in 293T cells using Ac-KGLGK(Ac)-MCA as substrate incubated for 30 mins in presence of 0.1 mM DTT by fluorescence plate reader assay; set-up: species or system HEK293T
T1 sequence (Q9Z2V5 whole entry): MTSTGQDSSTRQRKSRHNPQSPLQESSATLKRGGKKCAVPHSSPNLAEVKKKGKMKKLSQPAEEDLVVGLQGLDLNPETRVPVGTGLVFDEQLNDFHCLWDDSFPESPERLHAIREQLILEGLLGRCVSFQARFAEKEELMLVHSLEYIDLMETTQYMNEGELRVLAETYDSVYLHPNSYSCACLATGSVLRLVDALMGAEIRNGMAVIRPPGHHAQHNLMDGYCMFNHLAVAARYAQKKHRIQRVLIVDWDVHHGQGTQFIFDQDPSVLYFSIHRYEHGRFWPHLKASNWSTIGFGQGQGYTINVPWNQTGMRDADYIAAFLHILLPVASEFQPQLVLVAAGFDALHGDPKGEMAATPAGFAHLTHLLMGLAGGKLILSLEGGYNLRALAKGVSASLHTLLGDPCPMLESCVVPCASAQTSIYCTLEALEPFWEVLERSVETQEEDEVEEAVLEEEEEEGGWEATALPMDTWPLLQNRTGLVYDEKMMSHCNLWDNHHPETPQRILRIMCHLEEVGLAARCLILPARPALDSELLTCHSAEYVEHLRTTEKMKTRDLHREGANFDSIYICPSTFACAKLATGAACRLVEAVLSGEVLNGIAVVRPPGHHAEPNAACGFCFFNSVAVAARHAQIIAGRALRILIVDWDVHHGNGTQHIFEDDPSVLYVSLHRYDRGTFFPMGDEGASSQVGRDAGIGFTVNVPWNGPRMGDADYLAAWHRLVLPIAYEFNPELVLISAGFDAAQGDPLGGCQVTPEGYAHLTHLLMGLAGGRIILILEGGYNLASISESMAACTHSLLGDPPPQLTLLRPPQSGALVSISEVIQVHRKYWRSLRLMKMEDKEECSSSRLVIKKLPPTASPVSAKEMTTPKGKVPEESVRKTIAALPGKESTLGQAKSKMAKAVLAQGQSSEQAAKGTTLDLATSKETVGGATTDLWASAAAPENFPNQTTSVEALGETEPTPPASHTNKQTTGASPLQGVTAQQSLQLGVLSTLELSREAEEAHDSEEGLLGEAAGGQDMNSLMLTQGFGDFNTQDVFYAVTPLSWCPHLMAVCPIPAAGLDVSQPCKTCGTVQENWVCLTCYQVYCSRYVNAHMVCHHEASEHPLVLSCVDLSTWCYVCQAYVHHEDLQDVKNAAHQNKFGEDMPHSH
In short: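 HDAC enzyme assay run in the presence of 0.1 mM dithiothreitol (DTT); IC₅₀ determined.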

[3] = Selectivity index, ratio of IC50 for mouse HDAC6 expressed in 293T cells to IC50 for human HDAC1 expressed in 293T cells using Ac-KGLGK(Ac)-MCA as substrate incubated for 30 mins in presence of 0.1 mM DTT by fluorescence plate reader assay; details: 0.5 h
In short: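 Ratio of HDAC6 IC₅₀ to HDAC1 IC₅₀, taken as selectivity for class I HDAC1 over class II HDAC6. Both enzyme assays were run in the presence of 0.1 mM DTT.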

[4] = Growth inhibition of human HBC4 cells measured after 48 hrs by sulforhodamine B assay; assay type: functional
In short: (§1)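 Panel of 39 human cancer cell lines tested at the Japanese Foundation for Cancer Research. Five concentrations per compound, spanning 10⁻¹¹–10⁻⁷ M, 10⁻¹⁰–10⁻⁶ M or 10⁻⁸–10⁻⁴ M, were used to build dose-response curves. GI₅₀ is the concentration giving 50% growth inhibition relative to control.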

[5] = Growth inhibition of human BSY1 cells measured after 48 hrs by sulforhodamine B assay; assay type: functional; details: BSY-1; in short: as §1
[6] = Growth inhibition of human HBC5 cells measured after 48 hrs by sulforhodamine B assay; assay type: functional; in short: as §1
[7] = test system: MCF7; assay: Growth inhibition of human MCF7 cells measured after 48 hrs by sulforhodamine B assay; assay type: functional; in short: as §1
[8] = test system: MDA-MB-231; assay: Growth inhibition of human MDA-MB-231 cells measured after 48 hrs by sulforhodamine B assay; assay type: functional; in short: as §1
[9] = test system: U-251; assay: Growth inhibition of human U-251 cells measured after 48 hrs by sulforhodamine B assay; assay type: functional; in short: as §1
[10] = test system: SF-268; assay: Growth inhibition of human SF-268 cells measured after 48 hrs by sulforhodamine B assay; assay type: functional; in short: as §1
[11] = test system: SF-295; assay: Growth inhibition of human SF-295 cells measured after 48 hrs by sulforhodamine B assay; assay type: functional; in short: as §1
[12] = test system: SF-539; assay: Growth inhibition of human SF-539 cells measured after 48 hrs by sulforhodamine B assay; assay type: functional; in short: as §1
[13] = test system: SNB-75; assay: Growth inhibition of human SNB-75 cells measured after 48 hrs by sulforhodamine B assay; assay type: functional; in short: as §1
[14] = test system: SNB-78; assay: Growth inhibition of human SNB-78 cells measured after 48 hrs by sulforhodamine B assay; assay type: functional; in short: as §1
[15] = test system: HCC 2998; assay: Growth inhibition of human HCC 2998 cells measured after 48 hrs by sulforhodamine B assay; assay type: functional; in short: as §1
[16] = test system: KM12; assay: Growth inhibition of human KM12 cells measured after 48 hrs by sulforhodamine B assay; assay type: functional; in short: as §1
[17] = test system: HT-29; assay: Growth inhibition of human HT-29 cells measured after 48 hrs by sulforhodamine B assay; assay type: functional; in short: as §1
[18] = test system: HCT-15; assay: Growth inhibition of human HCT-15 cells measured after 48 hrs by sulforhodamine B assay; assay type: functional; in short: as §1
[19] = test system: HCT-116; assay: Growth inhibition of human HCT-116 cells measured after 48 hrs by sulforhodamine B assay; assay type: functional; in short: as §1
[20] = test system: NCI-H23; assay: Growth inhibition of human NCI-H23 cells measured after 48 hrs by sulforhodamine B assay; assay type: functional; in short: as §1
[21] = test system: NCI-H226; assay: Growth inhibition of human NCI-H226 cells measured after 48 hrs by sulforhodamine B assay; assay type: functional; in short: as §1
[22] = test system: NCI-H522; assay: Growth inhibition of human NCI-H522 cells measured after 48 hrs by sulforhodamine B assay; assay type: functional; in short: as §1
[23] = test system: NCI-H460; assay: Growth inhibition of human NCI-H460 cells measured after 48 hrs by sulforhodamine B assay; assay type: functional; in short: as §1
[24] = test system: A549; assay: Growth inhibition of human A549 cells measured after 48 hrs by sulforhodamine B assay; assay type: functional; in short: as §1
[25] = test system: DMS-273; assay: Growth inhibition of human DMS-273 cells measured after 48 hrs by sulforhodamine B assay; assay type: functional; in short: as §1
[26] = test system: DMS-114; assay: Growth inhibition of human DMS-114 cells measured after 48 hrs by sulforhodamine B assay; assay type: functional; in short: as §1
[27] = test system: LOX IMVI; assay: Growth inhibition of human LOX IMVI cells measured after 48 hrs by sulforhodamine B assay; assay type: functional; in short: as §1
[28] = test system: OVCAR-3; assay: Growth inhibition of human OVCAR-3 cells measured after 48 hrs by sulforhodamine B assay; assay type: functional; in short: as §1
[29] = test system: OVCAR-4; assay: Growth inhibition of human OVCAR-4 cells measured after 48 hrs by sulforhodamine B assay; assay type: functional; in short: as §1
[30] = test system: OVCAR-5; assay: Growth inhibition of human OVCAR-5 cells measured after 48 hrs by sulforhodamine B assay; assay type: functional; in short: as §1
[31] = test system: OVCAR-8; assay: Growth inhibition of human OVCAR-8 cells measured after 48 hrs by sulforhodamine B assay; assay type: functional; in short: as §1
[32] = test system: SK-OV-3; assay: Growth inhibition of human SK-OV-3 cells measured after 48 hrs by sulforhodamine B assay; assay type: functional; in short: as §1
[33] = test system: RXF 631; assay: Growth inhibition of human RXF 631 cells measured after 48 hrs by sulforhodamine B assay; assay type: functional; in short: as §1
[34] = test system: ACHN; assay: Growth inhibition of human ACHN cells measured after 48 hrs by sulforhodamine B assay; assay type: functional; in short: as §1
[35] = test system: St-4; assay: Growth inhibition of human St-4 cells measured after 48 hrs by sulforhodamine B assay; assay type: functional; in short: as §1
[36] = test system: MKN-1; assay: Growth inhibition of human MKN-1 cells measured after 48 hrs by sulforhodamine B assay; assay type: functional; in short: as §1
[37] = test system: MKN-7; assay: Growth inhibition of human MKN-7 cells measured after 48 hrs by sulforhodamine B assay; assay type: functional; in short: as §1
[38] = test system: MKN-28; assay: Growth inhibition of human MKN-28 cells measured after 48 hrs by sulforhodamine B assay; assay type: functional; in short: as §1
[39] = test system: MKN-45; assay: Growth inhibition of human MKN-45 cells measured after 48 hrs by sulforhodamine B assay; assay type: functional; in short: as §1
[40] = test system: MKN-74; assay: Growth inhibition of human MKN-74 cells measured after 48 hrs by sulforhodamine B assay; assay type: functional; in short: as §1
[41] = test system: DU-145; assay: Growth inhibition of human DU-145 cells measured after 48 hrs by sulforhodamine B assay; assay type: functional; in short: as §1
[42] = test system: PC-3; assay: Growth inhibition of human PC-3 cells measured after 48 hrs by sulforhodamine B assay; assay type: functional; in short: as §1

Sequence of Histone deacetylase 1 (Q13547 whole entry): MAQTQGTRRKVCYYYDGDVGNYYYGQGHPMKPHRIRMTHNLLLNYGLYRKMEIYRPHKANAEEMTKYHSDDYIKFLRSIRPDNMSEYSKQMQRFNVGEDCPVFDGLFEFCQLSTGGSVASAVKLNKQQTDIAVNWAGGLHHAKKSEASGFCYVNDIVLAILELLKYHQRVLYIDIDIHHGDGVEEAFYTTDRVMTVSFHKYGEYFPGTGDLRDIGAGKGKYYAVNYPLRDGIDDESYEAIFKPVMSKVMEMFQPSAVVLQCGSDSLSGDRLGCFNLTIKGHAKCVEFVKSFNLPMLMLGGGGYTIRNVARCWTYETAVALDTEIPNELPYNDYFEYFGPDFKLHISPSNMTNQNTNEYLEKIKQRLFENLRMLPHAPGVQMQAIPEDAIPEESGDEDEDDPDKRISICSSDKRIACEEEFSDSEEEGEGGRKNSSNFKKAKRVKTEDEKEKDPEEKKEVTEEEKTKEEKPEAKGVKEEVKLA

CC(C)[C@H]1NC(=O)C[C@H]2/C=C/CCSSC[C@@H](NC1=O)C(=O)N[C@@H](C)C(=O)NCC(=O)O2
IC50 [1]: 0.184 µM | IC50 [2]: 1.02 µM | Ratio IC50 [3]: 6 | GI50 [4]: 17 µM | GI50 [5]: 27 µM | GI50 [6]: 21 µM | GI50 [7]: 17 µM | GI50 [8]: 16 µM | GI50 [9]: 17 µM | GI50 [10]: 17 µM | GI50 [11]: 51 µM | GI50 [12]: 15 µM | GI50 [13]: 14 µM | GI50 [14]: 13 µM | GI50 [15]: 13 µM | GI50 [16]: 15 µM | GI50 [17]: 12 µM | GI50 [18]: 100 µM | GI50 [19]: 11 µM | GI50 [20]: 27 µM | GI50 [21]: 21 µM | GI50 [22]: 1.7 µM | GI50 [23]: 43 µM | GI50 [24]: 18 µM | GI50 [25]: 47 µM | GI50 [26]: 15 µM | GI50 [27]: 4.5 µM | GI50 [28]: 16 µM | GI50 [29]: 22 µM | GI50 [30]: 15 µM | GI50 [31]: 31 µM | GI50 [32]: 16 µM | GI50 [33]: 100 µM | GI50 [34]: 100 µM | GI50 [35]: 62 µM | GI50 [36]: 14 µM | GI50 [37]: 43 µM | GI50 [38]: 24 µM | GI50 [39]: 100 µM | GI50 [40]: 18 µM | GI50 [41]: 15 µM | GI50 [42]: 13 µM
